Measurements published in ChEMBL document CHEMBL1151448, “Comparative antianaerobic activities of doripenem determined by MIC and time-kill analysis” (2008).
Converted amounts (≈) assume the structure as drawn. The source made the active and inactive calls. No cut-off for these calls is given here.

How the values were obtained:
Parvimonas micra = assay: Antimicrobial activity against Micromonas micros isolated from intra-abdominal infection and pelvic inflammatory disease patients after 48 hrs by agar dilution method; type: functional
Summary of the method: (§1)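 CLSI agar dilution on brucella blood agar supplemented with laked sheep blood, hemin and vitamin K. Inocula of about 1 × 10^5 CFU/spot were applied by Steers replicator, and plates were incubated 48 h at 35°C in an anaerobic glove box. MIC was the concentration giving marked growth reduction versus the anaerobic control plate. QC strains were included each run, and β-lactamase was detected by Cefinase disk.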

Prevotella intermedia [1] = assay: Bactericidal activity against beta lactamase-positive Prevotella intermedia isolated from intra-abdominal infection and pelvic inflammatory disease patients assessed as bacterial killing at 2 times MIC after 48 hrs by time kill analysis; type: functional
Summary of the method: (§2)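 Anaerobic macrodilution time-kill. Inoculum from brucella blood plates, prepared and diluted in prereduced brucella broth inside the anaerobe chamber. Final 10^6 to 10^7 CFU/ml in prereduced brucella broth with 5% laked horse blood cells, 5 μg/ml hemin and 1 μg/ml vitamin K1. […] Shaken at 35°C for 48 h. Viable counts taken at 6, 12, 24 and 48 h. 99.9% kill taken as bactericidal.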

Finegoldia magna [2] = assay: Antimicrobial activity against Finegoldia magna isolated from intra-abdominal infection and pelvic inflammatory disease patients after 48 hrs by agar dilution method; type: functional; summary of the method: as §1
[3] = test system: Peptostreptococcus anaerobius; assay: Antimicrobial activity against Peptostreptococcus anaerobius isolated from intra-abdominal infection and pelvic inflammatory disease patients after 48 hrs by agar dilution method; type: functional; summary of the method: as §1
Finegoldia magna [4] = assay: Bactericidal activity against beta lactamase-positive Finegoldia magna isolated from intra-abdominal infection and pelvic inflammatory disease patients assessed as bacterial killing at 2 times MIC after 48 hrs by time kill analysis; type: functional; summary of the method: as §2
[5] = test system: Enterocloster clostridioformis; assay: Antimicrobial activity against Clostridium clostridioforme isolated from intra-abdominal infection and pelvic inflammatory disease patients after 48 hrs by agar dilution method; type: functional; summary of the method: as §1
Clostridioides difficile [6] = assay: Antimicrobial activity against Clostridium difficile isolated from intra-abdominal infection and pelvic inflammatory disease patients after 48 hrs by agar dilution method; type: functional; summary of the method: as §1
Prevotella denticola = assay: Antimicrobial activity against beta lactamase-positive Prevotella denticola isolated from intra-abdominal infection and pelvic inflammatory disease patients after 48 hrs by agar dilution method; type: functional; summary of the method: as §1
[7] = test system: Clostridium paraputrificum; assay: Antimicrobial activity against Clostridium paraputrificum isolated from intra-abdominal infection and pelvic inflammatory disease patients after 48 hrs by agar dilution method; type: functional; summary of the method: as §1
Prevotella buccae = assay: Antimicrobial activity against beta lactamase-positive Prevotella buccae isolated from intra-abdominal infection and pelvic inflammatory disease patients after 48 hrs by agar dilution method; type: functional; details: Segatella buccae; summary of the method: as §1
Bacteroides ovatus = assay: Antimicrobial activity against beta lactamase-positive Bacteroides ovatus isolated from intra-abdominal infection and pelvic inflammatory disease patients after 48 hrs by agar dilution method; type: functional; summary of the method: as §1
Bacteroides fragilis [8] = assay: Antimicrobial activity against beta lactamase-positive Bacteroides fragilis isolated from intra-abdominal infection and pelvic inflammatory disease patients after 48 hrs by time kill analysis; type: functional
Summary of the method: (§3)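 The MIC was read by inspecting macrodilution time-kill tubes. Vials held prereduced brucella broth with 5% laked horse blood cells, hemin 5 μg/ml and vitamin K1 1 μg/ml. Final inoculum was 10^6–10^7 CFU/ml, prepared inside the anaerobe chamber. Vials were incubated 48 h at 35°C in a shaking water bath.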

Phocaeicola vulgatus = assay: Antimicrobial activity against beta lactamase-positive Bacteroides vulgatus isolated from intra-abdominal infection and pelvic inflammatory disease patients after 48 hrs by agar dilution method; type: functional; summary of the method: as §1
Clostridioides difficile [9] = assay: Bactericidal activity against Clostridium difficile isolated from intra-abdominal infection and pelvic inflammatory disease patients assessed as 99.9% bacterial killing at 2 times MIC after 48 hrs by time kill analysis; type: functional, organism-based
Summary of the method: (§4)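 Macrodilution time-kill in prereduced brucella broth with 5% laked horse blood, hemin 5 μg/ml and vitamin K1 1 μg/ml, at final inoculum 10^6–10^7 CFU/ml. […] Viable counts were taken at 6, 12, 24 and 48 h on plates incubated 48 h anaerobically. 99.9% kill was taken as bactericidal.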

[10] = test system: Bacteroides thetaiotaomicron; assay: Bactericidal activity against beta lactamase-positive Bacteroides thetaiotaomicron isolated from intra-abdominal infection and pelvic inflammatory disease patients assessed as bacterial killing at 2 times MIC after 48 hrs by time kill analysis; type: functional; summary of the method: as §4
Prevotella intermedia [11] = assay: Antimicrobial activity against beta lactamase-positive Prevotella intermedia isolated from intra-abdominal infection and pelvic inflammatory disease patients after 48 hrs by time kill analysis; type: functional; summary of the method: as §3
Prevotella corporis = assay: Antimicrobial activity against beta lactamase-positive Prevotella corporis isolated from intra-abdominal infection and pelvic inflammatory disease patients after 48 hrs by agar dilution method; type: functional; summary of the method: as §1
Porphyromonas gingivalis = assay: Antimicrobial activity against Porphyromonas gingivalis isolated from intra-abdominal infection and pelvic inflammatory disease patients after 48 hrs by agar dilution method; type: functional; summary of the method: as §1
Prevotella nigrescens = assay: Antimicrobial activity against beta lactamase-positive Prevotella nigrescens isolated from intra-abdominal infection and pelvic inflammatory disease patients after 48 hrs by agar dilution method; type: functional; summary of the method: as §1
Clostridioides difficile [12] = assay: Bactericidal activity against Clostridium difficile isolated from intra-abdominal infection and pelvic inflammatory disease patients assessed as bacterial killing at 2 times MIC after 48 hrs by time kill analysis; type: functional; summary of the method: as §4
Fusobacterium nucleatum [13] = assay: Bactericidal activity against beta lactamase-positive Fusobacterium nucleatum isolated from intra-abdominal infection and pelvic inflammatory disease patients assessed as bacterial killing at MIC after 24 hrs by time kill analysis; type: functional; summary of the method: as §2
Anaerococcus tetradius = assay: Antimicrobial activity against Anaerococcus tetradius isolated from intra-abdominal infection and pelvic inflammatory disease patients after 48 hrs by agar dilution method; type: functional; summary of the method: as §1
Bacteroides fragilis [14] = assay: Bactericidal activity against beta lactamase-positive Bacteroides fragilis isolated from intra-abdominal infection and pelvic inflammatory disease patients assessed as bacterial killing at MIC after 24 hrs by time kill analysis; type: functional; summary of the method: as §4
Thomasclavelia ramosa = assay: Antimicrobial activity against Clostridium ramosum isolated from intra-abdominal infection and pelvic inflammatory disease patients after 48 hrs by agar dilution method; type: functional; summary of the method: as §1
[15] = test system: Parabacteroides distasonis; assay: Antimicrobial activity against beta lactamase-positive Bacteroides distasonis isolated from intra-abdominal infection and pelvic inflammatory disease patients after 48 hrs by agar dilution method; type: functional; summary of the method: as §1
[16] = test system: Paraclostridium bifermentans; assay: Antimicrobial activity against Clostridium bifermentans isolated from intra-abdominal infection and pelvic inflammatory disease patients after 48 hrs by agar dilution method; type: functional; summary of the method: as §1
Fusobacterium nucleatum [17] = assay: Bactericidal activity against beta lactamase-positive Fusobacterium nucleatum isolated from intra-abdominal infection and pelvic inflammatory disease patients assessed as bacterial killing at 2 times MIC after 48 hrs by time kill analysis; type: functional; summary of the method: as §2
Finegoldia magna [18] = assay: Bactericidal activity against beta lactamase-positive Finegoldia magna isolated from intra-abdominal infection and pelvic inflammatory disease patients assessed as bacterial killing at MIC after 24 hrs by time kill analysis; type: functional; summary of the method: as §2
Prevotella intermedia [19] = assay: Bactericidal activity against beta lactamase-positive Prevotella intermedia isolated from intra-abdominal infection and pelvic inflammatory disease patients assessed as bacterial killing at MIC after 24 hrs by time kill analysis; type: functional; summary of the method: as §2
Finegoldia magna [20] = assay: Antimicrobial activity against beta lactamase-positive Finegoldia magna isolated from intra-abdominal infection and pelvic inflammatory disease patients after 48 hrs by time kill analysis; type: functional; summary of the method: as §3

SMILES: C[C@@H](O)[C@H]1C(=O)N2C(C(=O)O)=C(SCCNC=N)C[C@H]12 [IMIPENEM ANHYDROUS]
- MIC (Parvimonas micra): 0.03 µg/mL (≈ 0.1 µM)
- MIC50 (Parvimonas micra): 0.03 µg/mL (≈ 0.1 µM)
- MIC90 (Parvimonas micra): 0.06 µg/mL (≈ 0.2 µM)
- Activity (Prevotella intermedia [1]): 99%
- MIC50 (Finegoldia magna [2]): 0.06 µg/mL (≈ 0.2 µM)
- MIC90 (Finegoldia magna [2]): 0.06 µg/mL (≈ 0.2 µM)
- MIC [3]: 0.06 µg/mL (≈ 0.2 µM)
- MIC50 [3]: 0.06 µg/mL (≈ 0.2 µM)
- MIC90 [3]: 1 µg/mL (≈ 3.34 µM)
- Activity (Finegoldia magna [4]): 99%
- MIC [5]: 2 µg/mL (≈ 6.68 µM)
- MIC50 (Clostridioides difficile [6]): 8 µg/mL (≈ 26.7 µM)
- MIC90 (Clostridioides difficile [6]): 8 µg/mL (≈ 26.7 µM)
- MIC50 (Prevotella denticola): 0.03 µg/mL (≈ 0.1 µM)
- MIC90 (Prevotella denticola): 0.06 µg/mL (≈ 0.2 µM)
- MIC [7]: 0.5 µg/mL (≈ 1.67 µM)
- MIC (Prevotella buccae): 0.03 µg/mL (≈ 0.1 µM)
- MIC50 (Prevotella buccae): 0.03 µg/mL (≈ 0.1 µM)
- MIC90 (Prevotella buccae): 0.03 µg/mL (≈ 0.1 µM)
- MIC50 (Bacteroides ovatus): 0.25 µg/mL (≈ 0.835 µM)
- MIC90 (Bacteroides ovatus): 0.5 µg/mL (≈ 1.67 µM)
- MIC (Bacteroides fragilis [8]): 0.06 µg/mL (≈ 0.2 µM)
- MIC50 (Phocaeicola vulgatus): 0.5 µg/mL (≈ 1.67 µM)
- MIC90 (Phocaeicola vulgatus): 1 µg/mL (≈ 3.34 µM)
- Activity (Clostridioides difficile [9]): inactive
- Activity [10]: 99%
- MIC (Prevotella intermedia [11]): 0.03 µg/mL (≈ 0.1 µM)
- MIC50 (Prevotella corporis): 0.03 µg/mL (≈ 0.1 µM)
- MIC90 (Prevotella corporis): 0.06 µg/mL (≈ 0.2 µM)
- MIC (Porphyromonas gingivalis): ≤ 0.016 µg/mL
- MIC50 (Prevotella nigrescens): 0.03 µg/mL (≈ 0.1 µM)
- MIC90 (Prevotella nigrescens): 0.03 µg/mL (≈ 0.1 µM)
- Activity (Clostridioides difficile [12]): 99%
- Activity (Fusobacterium nucleatum [13]): 90%
- MIC50 (Anaerococcus tetradius): 0.03 µg/mL (≈ 0.1 µM)
- Activity (Bacteroides fragilis [14]): 90%
- MIC (Thomasclavelia ramosa): 0.25 µg/mL (≈ 0.835 µM)
- MIC50 (Thomasclavelia ramosa): 0.25 µg/mL (≈ 0.835 µM)
- MIC50 [15]: 0.5 µg/mL (≈ 1.67 µM)
- MIC90 [15]: 1 µg/mL (≈ 3.34 µM)
- MIC [16]: 0.25 µg/mL (≈ 0.835 µM)
- Activity (Fusobacterium nucleatum [17]): 99%
- Activity (Finegoldia magna [18]): 90%
- Activity (Prevotella intermedia [19]): 90%
- MIC (Finegoldia magna [20]): 0.06 µg/mL (≈ 0.2 µM)

SMILES: C[C@@H](O)[C@H]1C(=O)N2C(C(=O)O)=C(S[C@@H]3CN[C@H](CNS(N)(=O)=O)C3)[C@H](C)[C@H]12 [DORIPENEM]
- MIC (Parvimonas micra): ≤ 0.016 µg/mL
- MIC50 (Parvimonas micra): ≤ 0.016 µg/mL
- MIC90 (Parvimonas micra): 0.06 µg/mL (≈ 0.143 µM)
- Activity (Prevotella intermedia [1]): 99%
- MIC (Finegoldia magna [2]): 0.06 µg/mL (≈ 0.143 µM)
- MIC50 (Finegoldia magna [2]): 0.06 µg/mL (≈ 0.143 µM)
- MIC90 (Finegoldia magna [2]): 0.125 µg/mL (≈ 0.297 µM)
- MIC50 [3]: 0.25 µg/mL (≈ 0.595 µM)
- MIC90 [3]: 2 µg/mL (≈ 4.76 µM)
- Activity (Finegoldia magna [4]): 99%
- MIC [5]: 1 µg/mL (≈ 2.38 µM)
- MIC50 (Clostridioides difficile [6]): 2 µg/mL (≈ 4.76 µM)
- MIC90 (Clostridioides difficile [6]): 4 µg/mL (≈ 9.51 µM)
- MIC50 (Prevotella denticola): 0.03 µg/mL (≈ 0.0713 µM)
- MIC90 (Prevotella denticola): 0.125 µg/mL (≈ 0.297 µM)
- MIC [7]: 0.25 µg/mL (≈ 0.595 µM)
- MIC (Prevotella buccae): 0.06 µg/mL (≈ 0.143 µM)
- MIC50 (Prevotella buccae): 0.06 µg/mL (≈ 0.143 µM)
- MIC90 (Prevotella buccae): 0.125 µg/mL (≈ 0.297 µM)
- MIC (Bacteroides ovatus): 0.25 µg/mL (≈ 0.595 µM)
- MIC50 (Bacteroides ovatus): 0.25 µg/mL (≈ 0.595 µM)
- MIC90 (Bacteroides ovatus): 1 µg/mL (≈ 2.38 µM)
- MIC (Bacteroides fragilis [8]): 0.25 µg/mL (≈ 0.595 µM)
- MIC50 (Phocaeicola vulgatus): 0.25 µg/mL (≈ 0.595 µM)
- MIC90 (Phocaeicola vulgatus): 1 µg/mL (≈ 2.38 µM)
- Activity (Clostridioides difficile [9]): inactive
- Activity [10]: 99%
- MIC (Prevotella intermedia [11]): 0.06 µg/mL (≈ 0.143 µM)
- MIC (Prevotella corporis): 0.03 µg/mL (≈ 0.0713 µM)
- MIC50 (Prevotella corporis): 0.03 µg/mL (≈ 0.0713 µM)
- MIC90 (Prevotella corporis): 0.06 µg/mL (≈ 0.143 µM)
- MIC (Porphyromonas gingivalis): ≤ 0.016 µg/mL
- MIC50 (Prevotella nigrescens): 0.03 µg/mL (≈ 0.0713 µM)
- MIC90 (Prevotella nigrescens): 0.06 µg/mL (≈ 0.143 µM)
- Activity (Clostridioides difficile [12]): 99%
- Activity (Fusobacterium nucleatum [13]): 90%
- MIC50 (Anaerococcus tetradius): 0.03 µg/mL (≈ 0.0713 µM)
- Activity (Bacteroides fragilis [14]): 90%
- MIC (Thomasclavelia ramosa): 0.5 µg/mL (≈ 1.19 µM)
- MIC50 (Thomasclavelia ramosa): 0.5 µg/mL (≈ 1.19 µM)
- MIC50 [15]: 0.5 µg/mL (≈ 1.19 µM)
- MIC90 [15]: 1 µg/mL (≈ 2.38 µM)
- MIC [16]: 0.06 µg/mL (≈ 0.143 µM)
- Activity (Fusobacterium nucleatum [17]): 99%
- Activity (Finegoldia magna [18]): 90%
- Activity (Prevotella intermedia [19]): 90%
- MIC (Finegoldia magna [20]): 0.06 µg/mL (≈ 0.143 µM)
